# Measurements gathered from unrelated publications.
# Protocols differ between the studies behind these lines.
# Effect on: metabolic stability
# Host: rat
Compound,medium,tested at,pH,half-life [min]
C[C@]12CC[C@H]3[C@@H](CCC4=CC(=O)CC[C@@]43C)[C@@H]1CC[C@@H]2O,liver microsomes,1 µM,pH 7.4,5.45
Cc1ncc2n1-c1ccc(Cl)cc1C(c1ccccc1F)=NC2,hepatocytes,,,20.4
Cc1[nH]c(C)c(S(=O)(=O)Nc2ccc(S(=O)(=O)F)c(Cl)c2)c1C(=O)N1CCC(F)(F)C1,liver microsomes,,,11
CC(C)CC(=O)OC[C@H]1O[C@@](C#N)(c2ccc3c(N)ncnn23)[C@H](O)[C@@H]1O,plasma,5 µM,,0.422
Cc1[nH]c(C)c(S(=O)(=O)Nc2ccc(S(F)(F)(F)(F)F)c(Cl)c2)c1C(=O)N1CCC(F)(F)C1,liver microsomes,,,34
O=c1[nH]c2ccccc2n1C1CCN(CCCC(c2ccc(F)cc2)c2ccc(F)cc2)CC1,liver microsomes,100 ng/mL,,80
C[C@]12CC[C@H]3[C@@H](CCC4=CC(=O)CC[C@@]43C)[C@@H]1CC[C@@H]2O,liver microsomes,,,1.55
CC(=O)c1c(C)c2cnc(Nc3ccc(C4CCN(CCS(C)(=O)=O)CC4)cn3)nc2n(C2CCCC2)c1=O,liver microsomes,,,65.4
